Test results: ChEMBL document CHEMBL1121553, “Substituted 6,7-dihydroimidazo[1,2-a]purin-9(4H)-ones” (J Med Chem, 1980)
≈ marks a conversion by molar mass, not a printed value. Each block holds one compound with its values, some of them ahead of it. Calls of active or inactive are those of the source. The calls are words filed in the database; no cut-off is given here.

What was measured:
Cavia porcellus [1] = species on record: Cavia porcellus; test: Evaluation of in vitro bronchodilator activity in isolated guinea pig tracheal spiral preparation; assay type: functional; details: Trachea
Procedure, shortened: (§1)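 Guinea pig tracheal spiral held under 1.0 g tension, equilibrated 90–120 min to maximal spontaneous tonus. One drug concentration per spiral, ≥3 trials per concentration. Relaxation was expressed as % of that produced by papaverine (10 µg/mL) in the same tissue. Concentrations are bath values in µg/mL; the 50%-relaxation concentration was obtained by regression.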

Rattus norvegicus [2] = test: Antiallergic activity by passive cutaneous anaphylaxis test in ovalbumin sensitized male Harlan-Sprague-Dawley rats administered perorally; assay type: functional; details: po
Procedure, shortened: (§2)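 Donor rats got egg albumin im (1 mg/rat) plus killed B. pertussis vaccine ip (2 × 10¹⁰ organisms/rat) and were bled 10–12 days later for IgE-rich antiserum. Recipient rats (100–150 g) were sensitized intradermally with 0.1 mL of 1:2.5 and 1:10 antiserum dilutions.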

Cavia porcellus [3] = species on record: Cavia porcellus; test: In vitro bronchodilator activity in isolated guinea pig tracheal spiral preparation; assay type: functional; details: Trachea; procedure, shortened: as §1
Rattus norvegicus [4] = test: In vivo bronchodilator activity in methacholine (intravenous) induced bronchospasm in male Harlan-Sprague-Dawley rats when administered intraduodenally; statistically significant inhibition of < 50% at thr stated dose; assay type: functional
Rattus norvegicus [5] = test: Antiallergic activity by passive cutaneous anaphylaxis test in ovalbumin sensitized male Harlan-Sprague-Dawley rats at 25 mg/kg oral dose (inactive); assay type: functional, organism-based; parameters: dose 25 mg/kg; procedure, shortened: as §2
Rattus norvegicus [6] = test: Antiallergic activity was evaluated by inhibition of allergen-induced bronchospasm in male Harlan-Wistar rats when administered intraduodenally 15 min prior to antigen challenge; assay type: functional; details: intraduodenal
Rattus norvegicus [7] = test: In vivo bronchodilator activity in methacholine (intravenous) induced bronchospasm in male Harlan-Sprague-Dawley rats when administered intraduodenally; assay type: functional
Rattus norvegicus [8] = test: Antiallergic activity was evaluated by passive cutaneous anaphylaxis test in egg albumin sensitized male Harlan-Sprague-Dawley rats when administered perorally; assay type: functional; details: po; procedure, shortened: as §2
Rattus norvegicus [9] = test: Percent inhibition of PCA reaction in anesthetized rats at 47.6 mg/kg oral administration for 3 hr; assay type: functional
Procedure, shortened: (§3)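 Passive cutaneous anaphylaxis in anesthetized rats. Passive sensitization used intradermal IgE antiserum (1:2.5 and 1:10), with a 48-h latent period. Intraduodenal or oral dose is expressed as free-acid equivalent of the salt given. Rats were challenged at 15 min, 3, 6 or 24 h with iv egg albumin 25 mg/kg plus Evans blue 25 mg/kg. Inhibition was calculated from mean spot diameters versus vehicle controls, 10 animals per dose.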

Rattus norvegicus [10] = test: Percent inhibition of PCA reaction in anesthetized rats at 11.7 mg/kg intraduodenal administration for 3 hr
Rattus norvegicus [11] = test: Percent inhibition of PCA reaction in anesthetized rats at 47.6 mg/kg oral administration for 15 min; assay type: functional; details: 0.25 h; procedure, shortened: as §3
Rattus norvegicus [12] = test: Antiallergic activity by passive cutaneous anaphylaxis test in rats by intraduodenal administration; assay type: functional
Procedure, shortened: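 Recipient male Harlan-Sprague-Dawley or Wistar rats (100–150 g) received 0.1 mL intradermal antiserum at 1:2.5 and 1:10. Donor antiserum came from rats given egg albumin 1 mg im plus killed B. pertussis 2 × 10¹⁰ ip, bled 10–12 days later. After 48 h, drug went intraduodenally under anesthesia, then iv egg albumin 25 mg/kg with Evans blue 25 mg/kg. Read-out was spot-diameter inhibition versus controls, ≥5 rats/dose; ED50 was estimated.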

Rattus norvegicus [13] = species on record: Rattus norvegicus; test: Antiallergic activity by passive cutaneous anaphylaxis test in vitro in rats; assay type: functional
Procedure, shortened: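 Peritoneal mast cells were lavaged from male Harlan-Sprague-Dawley rats (200–300 g) with HBSS containing 0.1% albumin and 5 mM phosphate. Cells were sensitized with IgE antiserum plus heparin for 2 h at 37 °C, then challenged with egg albumin, drug added simultaneously. After 10 min, histamine was measured fluorimetrically; inhibition versus no-drug release, four trials per concentration.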

[14] = Inhibition of rat lung cGMP-Phosphodiesterase
Rattus norvegicus [15] = test: Percent inhibition of PCA reaction in anesthetized rats at 47.6 mg/kg oral administration for 24 hr r; assay type: functional; procedure, shortened: as §3
Rattus norvegicus [16] = test: Percent inhibition of PCA reaction in anesthetized rats after 11.7 mg/kg intraduodenal administration for 15 min; assay type: functional; details: 0.25 h; procedure, shortened: as §3
Rattus norvegicus [17] = test: Percent inhibition of PCA reaction in anesthetized rats at 47.6 mg/kg oral administration for 6 hr; assay type: functional; procedure, shortened: as §3
Rattus norvegicus [18] = test: Antiallergic activity by passive cutaneous anaphylaxis test in rats by intravenous administration; assay type: functional; procedure, shortened: as §2

IC50 (Cavia porcellus [1]): 54 µg/mL (≈ 142 µM)
SMILES: O=C1c2[nH]c(Br)nc2N(Cc2ccc(Cl)cc2)C2=NCCN12

IC50 (Cavia porcellus [3]): 5.3 µg/mL (≈ 16.8 µM)
SMILES: Cc1nc2c([nH]1)N(Cc1ccc(Cl)cc1)C1=NCCN1C2=O
ED50 (Rattus norvegicus [7]): 1.3 mg/kg

IC50 (Cavia porcellus [3]): 13 µg/mL (≈ 39.4 µM)
SMILES: CCc1nc2c([nH]1)N(Cc1ccc(Cl)cc1)C1=NCCN1C2=O
ED50 (Rattus norvegicus [4]): > 10 mg/kg

IC50 (Cavia porcellus [3]): 53 µg/mL (≈ 168 µM)
SMILES: O=C1c2[nH]cnc2N(CCc2ccc(Cl)cc2)C2=NCCN12
ED50 (Rattus norvegicus [5]): inactive

IC50 (Cavia porcellus [3]): 8.4 µg/mL (≈ 25.5 µM)
SMILES: Cc1nc2c(n1C)C(=O)N1CCN=C1N2Cc1ccc(Cl)cc1

IC50 (Cavia porcellus [3]): 12.5 µg/mL (≈ 37.2 µM)
SMILES: O=C1c2[nH]cnc2N(Cc2ccc(Cl)c(Cl)c2)C2=NCCN12

IC50 (Cavia porcellus [3]): 5.1 µg/mL (≈ 16 µM)
SMILES: S=C1c2[nH]cnc2N(Cc2ccc(Cl)cc2)C2=NCCN12
ED50 (Rattus norvegicus [4]): > 30 mg/kg

More lines, now with the values behind:

SMILES: O=C1c2nc[nH]c2N(Cc2ccccn2)C2=NCCN12
ED50 (Rattus norvegicus [2]): > 25 mg/kg | IC50 (Cavia porcellus [3]): 128 µg/mL (≈ 477 µM)

SMILES: N=C1c2[nH]cnc2N(Cc2ccc(Cl)cc2)C2=NCCN12
ED50 (Rattus norvegicus [4]): > 30 mg/kg | IC50 (Cavia porcellus [3]): 19.8 µg/mL (≈ 65.8 µM)

SMILES: O=C1c2nc[nH]c2N(CC2CCCCC2)C2=NCCN12
ED50 (Rattus norvegicus [5]): inactive | IC50 (Cavia porcellus [1]): 10 µg/mL (≈ 36.6 µM)

SMILES: C[C@H]1N=C2N(Cc3ccc(Cl)cc3)c3[nH]cnc3C(=O)N2[C@H]1C
ED50 (Rattus norvegicus [6]): 1.7 mg/kg | ED50 (Rattus norvegicus [7]): 3 mg/kg | ED50 (Rattus norvegicus [8]): 28.5 mg/kg | IC50 (Cavia porcellus [3]): 0.7 µg/mL (≈ 2.12 µM)

SMILES: Cc1nc2c([nH]1)N(Cc1ccc(Cl)cc1)C1=NC(C)(C)CN1C2=O
ED50 (Rattus norvegicus [6]): 1.08 mg/kg | ED50 (Rattus norvegicus [7]): 7.3 mg/kg | ED50 (Rattus norvegicus [8]): 44.4 mg/kg | IC50 (Cavia porcellus [3]): 1.7 µg/mL (≈ 4.94 µM)

SMILES: O=C1c2[nH]cnc2N(Cc2cccc(Cl)c2)C2=NCCN12
IC50 (Cavia porcellus [3]): 12.5 µg/mL (≈ 41.4 µM)

SMILES: Cc1nc2c(n1C)C(=O)N1CC(C)N=C1N2Cc1ccc(Cl)cc1 (stereo unspecified)
ED50 (Rattus norvegicus [6]): 14.2 mg/kg | ED50 (Rattus norvegicus [7]): 7.5 mg/kg | ED50 (Rattus norvegicus [8]): 38.7 mg/kg | IC50 (Cavia porcellus [3]): 7.9 µg/mL (≈ 23 µM)

SMILES: CC(C)CN1C2=NCCN2C(=O)c2[nH]c(C(C)C)nc21
ED50 (Rattus norvegicus [7]): 9.5 mg/kg | ED50 (Rattus norvegicus [8]): 15.3 mg/kg | IC50 (Cavia porcellus [3]): 11.5 µg/mL (≈ 41.8 µM)

SMILES: Cn1c(=O)c2nc[nH]c2n(C)c1=O.O [THEOPHYLLINE]
inhibition in vivo at 47.6 mg/kg (Rattus norvegicus [9]): 52.5% | inhibition in vivo at 11.7 mg/kg (Rattus norvegicus [10]): 25.1% | inhibition in vivo at 47.6 mg/kg (Rattus norvegicus [11]): 51.9% | ED50 (Rattus norvegicus [12]): 11.7 mg/kg | IC50 (Rattus norvegicus [13]): 2.5 mM | Ki [14]: 1.15 mM | inhibition in vivo at 47.6 mg/kg (Rattus norvegicus [15]): 0% | inhibition in vivo at 11.7 mg/kg (Rattus norvegicus [16]): 42.4% | inhibition in vivo at 47.6 mg/kg (Rattus norvegicus [17]): 13% | ED50 (Rattus norvegicus [18]): > 7.9 mg/kg | IC50 (Cavia porcellus [1]): 18.5 µg/mL

SMILES: O=C1N2CCN=C2c2[nH]cnc2N1Cc1ccc(Cl)cc1
ED50 (Rattus norvegicus [4]): > 50 mg/kg

SMILES: C[C@@H]1N=C2N(Cc3ccc(Cl)cc3)c3[nH]cnc3C(=O)N2[C@H]1C
ED50 (Rattus norvegicus [6]): 2.8 mg/kg | ED50 (Rattus norvegicus [7]): 5 mg/kg | ED50 (Rattus norvegicus [8]): 35.5 mg/kg | IC50 (Cavia porcellus [3]): 1.1 µg/mL (≈ 3.34 µM)

SMILES: CC1CN2C(=O)c3[nH]cnc3N(Cc3ccc(Cl)cc3)C2=N1 (stereo unspecified)
ED50 (Rattus norvegicus [6]): 1.5 mg/kg | ED50 (Rattus norvegicus [7]): 2.1 mg/kg | ED50 (Rattus norvegicus [8]): 10.6 mg/kg | IC50 (Cavia porcellus [3]): 3.7 µg/mL (≈ 11.7 µM)

SMILES: Cc1nc2c(n1C)C(=O)N1CCN=C1N2CC(C)C
IC50 (Cavia porcellus [3]): 36.6 µg/mL (≈ 140 µM)

SMILES: CC(C)CN1C2=NC(C)CN2C(=O)c2[nH]cnc21 (stereo unspecified)
ED50 (Rattus norvegicus [2]): > 30 mg/kg | IC50 (Cavia porcellus [3]): 14 µg/mL (≈ 56.6 µM)
